The source made the active and inactive calls. No cut-off for these calls is given here.
Legend:
Plasmodium falciparum [1] = test: Antiplasmodial activity against chloroquine-susceptible Plasmodium falciparum L1 infected in human erythrocytes assessed as inhibition of [3H]hypoxanthine uptake after 48 hrs; format: functional, organism-based
In short: (§1)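 Strains were cultured in A-positive human blood in RPMI 1640 with 10% human serum, 25 mM HEPES and 25 mM NaHCO3, under 10% O2/5% CO2/85% N2 at 37 °C. Microtests used 0.5% parasitemia and 1.5% hematocrit. Tritiated hypoxanthine (1 μCi/well) was added at time zero, then 48 h incubation, freeze-thaw, harvest and scintillation counting. IC50 was taken by nonlinear regression against drug-free controls.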

Plasmodium falciparum [2] = test: Antiplasmodial activity against chloroquine-susceptible Plasmodium falciparum K14 infected in human erythrocytes assessed as inhibition of [3H]hypoxanthine uptake after 48 hrs; format: functional, organism-based; in short: as §1
Plasmodium falciparum [3] = test: Antiplasmodial activity against chloroquine-susceptible Plasmodium falciparum W2 infected in human erythrocytes assessed as inhibition of [3H]hypoxanthine uptake after 48 hrs; format: functional, organism-based; in short: as §1
Plasmodium falciparum [4] = test: Antiplasmodial activity against chloroquine-susceptible Plasmodium falciparum 3D7 infected in human erythrocytes assessed as inhibition of [3H]hypoxanthine uptake after 48 hrs; format: functional, organism-based
In short: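 Culture in RPMI 1640 with 10% human serum, 25 mM HEPES, 25 mM NaHCO3, A-positive blood, 10% O2/5% CO2/85% N2, 37 C. Isotopic microtest: 0.5% parasitemia, 1.5% hematocrit, 1 μCi tritiated hypoxanthine at time zero, 48 h; freeze-thaw lysis, filter harvest, scintillation count. IC50 = 50% uptake versus drug-free control, nonlinear regression of log dose-response curves.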

Plasmodium falciparum [5] = test: Antiplasmodial activity against chloroquine-susceptible Plasmodium falciparum PA infected in human erythrocytes assessed as inhibition of [3H]hypoxanthine uptake after 48 hrs; format: functional, organism-based; in short: as §1
Plasmodium falciparum [6] = test: Antiplasmodial activity against chloroquine-susceptible Plasmodium falciparum Bres infected in human erythrocytes assessed as inhibition of [3H]hypoxanthine uptake after 48 hrs; format: functional, organism-based; in short: as §1
Plasmodium falciparum [7] = test: Antiplasmodial activity against chloroquine-susceptible Plasmodium falciparum FCM29 infected in human erythrocytes assessed as inhibition of [3H]hypoxanthine uptake after 48 hrs; format: functional, organism-based; in short: as §1
Plasmodium falciparum [8] = test: Antiplasmodial activity against chloroquine-susceptible Plasmodium falciparum FCR3 infected in human erythrocytes assessed as inhibition of [3H]hypoxanthine uptake after 48 hrs; format: functional, organism-based; in short: as §1
Plasmodium falciparum [9] = test: Antiplasmodial activity against chloroquine-susceptible Plasmodium falciparum K2 infected in human erythrocytes assessed as inhibition of [3H]hypoxanthine uptake after 48 hrs; format: functional, organism-based; in short: as §1
Plasmodium falciparum [10] = test: Antiplasmodial activity against chloroquine-susceptible Plasmodium falciparum 8425 infected in human erythrocytes assessed as inhibition of [3H]hypoxanthine uptake after 48 hrs; format: functional, organism-based; in short: as §1
Plasmodium falciparum [11] = test: Antiplasmodial activity against chloroquine-susceptible Plasmodium falciparum D6 infected in human erythrocytes assessed as inhibition of [3H]hypoxanthine uptake after 48 hrs; format: functional, organism-based; in short: as §1
Plasmodium falciparum [12] = test: Antiplasmodial activity against chloroquine-susceptible Plasmodium falciparum Voll infected in human erythrocytes assessed as inhibition of [3H]hypoxanthine uptake after 48 hrs; format: functional, organism-based; in short: as §1
Nucleic Acid [13] = test: Binding affinity to polydAdT DNA containing 100% AT assessed as middle of the peak at half height melting temperature at 1 uM by spectrophotometry analysis; format: nucleic-acid assay
In short: (§2)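 Drug at 1 μM was mixed with DNA at 15 μM base pairs (15:1 bp:drug) in TE with 5 mM NaCl. Absorbance at 260 nm was recorded from 30-97 °C at 0.5 °C/min, with readings every 0.5 °C. Curves were normalized, smoothed and differentiated. Tmmax = derivative peak maximum; Tmint = middle of the integrated area; Tm1/2 = middle of the peak at half height.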

NCH89 = test: Antiproliferative activity against human carmustine-resistant NCH-89 cells assessed as BrdU incorporation after 48 hrs; format: functional, cell-based; settings: NCH89, 48 h
In short: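 NCH89 glioblastoma cells were seeded at 7 × 10^3 cells/well in replicate wells for 24 h. Compound was then added at 0.1-100 μM. After 48 h, BrdU was added at 100 μM final, and incorporation was detected with a BrdU labeling/detection kit.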

Plasmodium falciparum [14] = test: Antiplasmodial activity against chloroquine-susceptible Plasmodium falciparum NF54 infected in human erythrocytes assessed as inhibition of [3H]hypoxanthine uptake after 48 hrs; format: functional, organism-based
In short: (§3)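 Asynchronous ring-stage cultures in human A Rh+ erythrocytes (RPMI 1640, HEPES, NaHCO3, hypoxanthine, 0.5% Albumax II, 5% CO2, 37 C), 1% parasitemia; top final drug concentration 30 μM. After 24 h, [3H]-hypoxanthine (0.2 μCi/well) added, further 48 h incubation; plates freeze-thawed, harvested, uptake counted; IC50 calculated.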

Mus musculus [15] = test: Toxicity in Plasmodium berghei ANKA-infected CD1 mice (Mus musculus) assessed as mortality at 30 mg/kg, intraperitoneally; format: organism-based; design: dose 30 mg/kg, route intraperitoneal; settings: in vivo, ip
In short: (§4)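 Peters 4-day suppressive test, P. berghei ANKA: 18-20 g mice infected iv with 2 × 10^6 parasitized red cells day 0; compounds freshly made in 10% DMSO in sterile PBS, given ip from 2 h postinfection and on days 1-3; daily dose 30 mg/kg or 50 mg/kg; deaths recorded.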

Nucleic Acid [16] = test: Binding affinity to pUC18 DNA containing 50% AT assessed as middle of the integrated surface melting temperature at 1 uM by spectrophotometry analysis; format: nucleic-acid assay; in short: as §2
Plasmodium falciparum [17] = test: Antiplasmodial activity against chloroquine-resistant Plasmodium falciparum Dd2 infected in human erythrocytes assessed as inhibition of [3H]hypoxanthine uptake after 48 hrs; format: functional, organism-based
In short: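 Ring-stage infected erythrocytes (0.5% parasitemia, 2.5% hematocrit) exposed to compounds 48 h, then radioactive hypoxanthine 24 h; radioactivity in precipitable material taken as proliferation index for IC50.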

MRC5 = test: Cytotoxicity against human MRC5 after 3 days; format: cell-based; settings: MRC5, 72 h
In short: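 MRC-5SV2 cells were grown in Earle's MEM with 5% FCSi and plated at about 10^4 cells/well. After 3 days of incubation, viability was read fluorimetrically with resazurin (ex 550/em 590 nm). Growth reduction was expressed relative to untreated control wells, and CC50 was derived.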

Nucleic Acid [18] = test: Binding affinity to polydAdT DNA containing 100% AT assessed as maximum melting temperature at 1 uM by spectrophotometry analysis; format: nucleic-acid assay; in short: as §2
Nucleic Acid [19] = test: Binding affinity to pUC18 DNA containing 50% AT assessed as maximum melting temperature at 1 uM by spectrophotometry analysis; format: nucleic-acid assay; in short: as §2
Plasmodium falciparum [20] = test: Antiplasmodial activity against chloroquine, pyrimethamine, cycloguanil-resistant Plasmodium falciparum K1 infected in human erythrocytes assessed as inhibition of [3H]hypoxanthine uptake after 48 hrs; format: functional, organism-based; in short: as §3
Nucleic Acid [21] = test: Binding affinity to pUC18 DNA containing 50% AT assessed as middle of the peak at half height melting temperature at 1 uM by spectrophotometry analysis; format: nucleic-acid assay; in short: as §2
Nucleic Acid [22] = test: Binding affinity to pUC18 DNA at pH 7.5 by UV-Vis spectrophotometry analysis; format: nucleic-acid assay
In short: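 A 10 μM drug solution was titrated at room temperature with linearized pUC18 DNA (50% AT), 0.1-50 μM base pairs final. Buffer was TE (10 mM Tris-HCl, 0.1 mM EDTA) with 5 mM NaCl, ionic strength 12 mM. UV-Vis absorption spectra were recorded at 220-380 nm. Kd = DNA concentration at which half the drug is bound.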

Mus musculus [23] = test: Toxicity in ip dosed Swiss mouse assessed as mortality at 30 mg/kg, ip; format: organism-based; design: dose 30 mg/kg, route intraperitoneal; settings: in vivo; in short: as §4
Nucleic Acid [24] = test: Binding affinity to pUC18 DNA at pH 7.5 by spectrofluorimetry analysis; format: nucleic-acid assay
In short: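 A 1-10 μM drug solution was titrated at room temperature with linearized pUC18 DNA (50% AT), 0.1-50 μM base pairs final, in TE buffer with 5 mM NaCl (ionic strength 12 mM). Fluorescence used excitation at 320 nm and emission at 340-500 nm, corrected for buffer and instrument response. Kd = DNA concentration giving half-bound drug.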

Plasmodium berghei = test: Antiplasmodial activity against Plasmodium berghei ANKA infected in Swiss mice (Mus musculus) assessed as reduction of parasitaemia at 30 mg/kg, intraperitoneally; format: functional, organism-based; design: dose 30 mg/kg
In short: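 Swiss mice (18-20 g) infected intravenously on day 0 with 2 × 10^6 P. berghei ANKA parasitized red cells. Compound was freshly prepared in 10% DMSO in sterile PBS and given ip, first 2 h postinfection, then on days +1-3 (4-day suppressive test). On day +4, parasitemia was counted microscopically on Giemsa-stained tail-blood films.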

Nucleic Acid [25] = test: Binding affinity to polydAdT DNA containing 100% AT assessed as middle of the integrated surface melting temperature at 1 uM by spectrophotometry analysis; format: nucleic-acid assay; in short: as §2

| SMILES | IC50 (Plasmodium falciparum [1]) [nM] | IC90 (Plasmodium falciparum [1]) [nM] | IC50 (Plasmodium falciparum [2]) [nM] | IC90 (Plasmodium falciparum [2]) [nM] | IC50 (Plasmodium falciparum [3]) [nM] | IC90 (Plasmodium falciparum [3]) [nM] | IC50 (Plasmodium falciparum [4]) [nM] | IC90 (Plasmodium falciparum [4]) [nM] | IC50 (Plasmodium falciparum [5]) [nM] | IC90 (Plasmodium falciparum [5]) [nM] | IC50 (Plasmodium falciparum [6]) [nM] | IC90 (Plasmodium falciparum [6]) [nM] | IC90 (Plasmodium falciparum [7]) [nM] | IC50 (Plasmodium falciparum [8]) [nM] | IC90 (Plasmodium falciparum [8]) [nM] | IC50 (Plasmodium falciparum [9]) [nM] | IC90 (Plasmodium falciparum [9]) [nM] | IC50 (Plasmodium falciparum [10]) [nM] | IC90 (Plasmodium falciparum [10]) [nM] | IC50 (Plasmodium falciparum [11]) [nM] | other results |
| --- | --- | --- | --- | --- | --- | --- | --- | --- | --- | --- | --- | --- | --- | --- | --- | --- | --- | --- | --- | --- | --- |
| C=C[C@H]1CN2CC[C@H]1C[C@H]2[C@H](O)c1ccnc2ccc(OC)cc12 [QUININE] | 531 | 995 | 496 | 1640 | 684 | 1250 | 104 | 597 | 627 | 1110 | 689 | 614 | 1200 | 665 | 1110 | 619 | 1510 | 130 | 390 | 61.8 | IC90 (Plasmodium falciparum [11]): 464 nM; IC50 (Plasmodium falciparum [12]): 422 nM; IC90 (Plasmodium falciparum [12]): 843 nM |
| CN(C)CCC(NCCNc1ccnc2cc(Cl)ccc12)c1ccccc1 (stereo not given) | 61.7 | 177 | 129 | 267 | 99.8 | 260 | 8.1 | 14.4 | 161 | 318 | 158 | 310 | 376 | 64.4 | 196 | 87.1 | 247 | 8.8 | 16.9 | 12.2 | Tm (Nucleic Acid [13]): 47.4 °C; IC50 (NCH89): 7300 nM; IC50 (Plasmodium falciparum [7]): 244 nM; IC50 (Plasmodium falciparum [14]): 7.1 nM; Activity (Mus musculus [15]): Toxic; Tm (Nucleic Acid [16]): 75.5 °C; IC50 (Plasmodium falciparum [17]): 25.6 nM; IC50 (MRC5): 27000 nM; Tm (Nucleic Acid [18]): 46.8 °C; Tm (Nucleic Acid [19]): 74.4 °C; IC50 (Plasmodium falciparum [20]): 61.9 nM; IC90 (Plasmodium falciparum [11]): 16.7 nM; Tm (Nucleic Acid [21]): 76.5 °C; Kd (Nucleic Acid [22]): 7000 nM; Activity (Mus musculus [23]): Toxic; Kd (Nucleic Acid [24]): 8000 nM; Activity (Plasmodium berghei): Active; IC50 (Plasmodium falciparum [12]): 65.2 nM; IC90 (Plasmodium falciparum [12]): 144 nM; Tm (Nucleic Acid [25]): 47.1 °C |
| CC(C)NCCNc1ccnc2cc(Cl)ccc12 | 63.2 | 132 | 171 | 316 | 169 | 320 | 35.2 | 65.6 | 64 | 107 | 129 | 218 | 369 | 86.1 | 164 | 130 | 285 | 29 | 59.4 | 35.6 | Tm (Nucleic Acid [13]): 46.5 °C; IC50 (NCH89): 30400 nM; IC50 (Plasmodium falciparum [7]): 239 nM; IC50 (Plasmodium falciparum [14]): 8.9 nM; Tm (Nucleic Acid [16]): 73.9 °C; IC50 (Plasmodium falciparum [17]): 22.6 nM; IC50 (MRC5): 64000 nM; Tm (Nucleic Acid [18]): 46.6 °C; Tm (Nucleic Acid [19]): 73 °C; IC50 (Plasmodium falciparum [20]): 47.4 nM; IC90 (Plasmodium falciparum [11]): 67.8 nM; Tm (Nucleic Acid [21]): 74.5 °C; Kd (Nucleic Acid [22]): 17500 nM; Kd (Nucleic Acid [24]): 8000 nM; IC50 (Plasmodium falciparum [12]): 63.7 nM; IC90 (Plasmodium falciparum [12]): 135 nM; Tm (Nucleic Acid [25]): 46.5 °C |
